The results in this text go back to ChEMBL document CHEMBL1629507, “Small molecule inhibitors of hantavirus infection” (Bioorg Med Chem Lett, 2010).

What all share (format): cell-based
In test [1] the target is T1, Integrin alpha-V/beta-3 (Homo sapiens) (UniProt P05106+P06756). The experiment in a line: Inhibition of human […] alphaVbeta3 expressed in african green monkey Vero E6 cells assessed as inhibition of SNV SN77734 entry at 10 uM.
Test [2] addresses T1, Integrin alpha-V/beta-3 (Homo sapiens). Put plainly: Inhibition of human alphaVbeta3 receptor expressed in african green monkey Vero E6 cells assessed as inhibition of SNV infection in cells at 1 uM by immunofluorescent assay. An outline of the steps: (§1)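 Vero E6 cells (10^4/well, duplicate wells) were grown 24 h at 37 °C in MEM with 2.5% FBS. They were pretreated 1 h at 37 °C with small molecules (1 µM) or cyclic peptides (2 mM, in PBS pH 7.4). SNV strain SN77734 (500–1,000 FFU/ml) was then added for 1 h, then washed out. After 24–36 h, cells were fixed and stained with anti-SNV N plus FITC antibody, and foci counted. % inhibition is relative to untreated cells, normalized to ReoPro 80 µg/ml set as 80%; at least 4 replicates.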

The target is the same in test [3]. Put plainly: Inhibition of human […] alphaVbeta3 expressed in african green monkey Vero E6 cells assessed as inhibition of Hantaan 76/118 viral entry at 1 mM.
For test [4] the target is unchanged. Put plainly: Inhibition of human […] alphaVbeta3 expressed in african green monkey Vero E6 cells assessed as inhibition of Andes CHI-7913 viral entry at 1 mM.
Test [5] shares this target. Put plainly: Inhibition of human […] alphaVbeta3 expressed in african green monkey Vero E6 cells assessed as inhibition of Hantaan 76/118 viral entry at 10 uM.
The target of test [6] is T2, Integrin alpha-V/beta-1 (Homo sapiens) (UniProt P05556+P06756). The experiment in a line: Inhibition of human […] alphaVbeta1 expressed in african green monkey Vero E6 cells assessed as inhibition of PHV-1 entry at 1 mM.
Test [7] has as its target T2, Integrin alpha-V/beta-1 (Homo sapiens). The experiment in a line: Inhibition of human […] alphaVbeta1 expressed in african green monkey Vero E6 cells assessed as inhibition of PHV-1 entry at 10 uM.
The target in test [8] is T1, Integrin alpha-V/beta-3 (Homo sapiens). The experiment in a line: Inhibition of human […] alphaVbeta3 expressed in african green monkey Vero E6 cells assessed as inhibition of SNV SN77734 entry at 1 mM.
For test [9] the target is unchanged. Put plainly: Inhibition of human alphaVbeta3 receptor expressed in african green monkey Vero E6 cells assessed as inhibition of SNV infection in cells by immunofluorescent assay. Put shortly:
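SNV infection of Vero E6 cells in a dose-response format. Cells were pretreated 1 h at 37 °C with compound across a concentration range, then exposed to virus for 1 h, washed, and cultured 24–36 h. Infected foci were counted by anti-N immunofluorescence. Inhibition was taken relative to untreated cells and normalized to ReoPro. EC50 derived from curves; points are the mean and standard error of N = 4.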

The target is the same in test [10]. Put plainly: Inhibition of human […] alphaVbeta3 expressed in african green monkey Vero E6 cells assessed as inhibition of Andes CHI-7913 viral entry at 10 uM.
Test [11] shares this target. Put plainly: Inhibition of human alphaVbeta3 receptor expressed in african green monkey Vero E6 cells assessed as inhibition of SNV infection in cells at 2 mM by immunofluorescent assay. Put shortly:
as §1

Calls of active or inactive are those of the source. The calls are words filed in the database; no cut-off is given here. Where a SMILES comes first, the peptide text is derived from it. Bridges are numbered along the chain shown (N, C = ends). The star is where a group is joined. Tos = Cc1ccc(S(=O)(=O)*)cc1

For `O=C(NCc1cccs1)C(Cc1ccccc1)NS(=O)(=O)c1ccc2nsnc2c1` (racemic), the inhibition result in test [1], in test [3], in test [4], in test [5], in [6] and in test [7] was “Active” in each case. In addition, the inhibition result in test [8] and in test [10] was “Active” throughout. The inhibition (commonly the relative decrease from the control value, in per cent) in [2] is 29%; in test [9], “Dose-dependent effect”. Regarding `O=C(NCc1ccc2c(c1)OCO2)C(Cc1ccccc1)NS(=O)(=O)c1cccc2cccnc12` (racemic), the inhibition entry in test [1], in [3], in test [4], in test [5], in [6] and in [7] was “Active” throughout. Also, the inhibition result in test [8] and in [10] was “Active” throughout. For the same molecule, the inhibition in [2] is 46.5%; in [9], “Dose-dependent effect”.

With `CC(C)C[C@@H]1NC(=O)[C@H](CCC(N)=O)NC(=O)[C@H]([C@@H](C)O)NC(=O)[C@H](CCCCN)NC(=O)[C@H](C(C)C)NC(=O)[C@H](Cc2ccccc2)NC(=O)[C@@H]2CCCN2C(=O)[C@@H](N)CSSC[C@@H](C(=O)O)NC1=O` (H-CPFVKTQLC-OH; disulfide 1-9), the inhibition in test [11] amounted to 54.6%. As for `CC1(C)CC(=O)c2cc(C(=O)NCCCN3CCOCC3)c(=O)n(-c3ccc(Cl)cc3)c2C1`, the inhibition in [2] turned out to be 18%. On the same count and under the same terms, in the case of `COc1ccc(OC)c(NC(=O)C(Cc2ccccc2)NS(=O)(=O)c2cccc3nsnc23)c1` (centres undefined) it was 6.4%; in that of `O=C1c2cccnc2C(=O)N1Cc1ccc(F)cc1S(=O)(=O)N1CCC(Cc2ccccc2)CC1`, 0%; in that of `Cc1ccc(S(=O)(=O)N2CCN(C(=O)CSc3nnc(C)c(=O)[nH]3)C2c2ccccc2)cc1` (centres undefined), 4%.

For the molecule `O=C(Cn1c(=O)n(Cc2ccc3c(c2)OCO3)c(=O)c2ccccc21)NCCc1ccccc1`, the inhibition in test [2] was 25.9%.

As for `CCOc1ccccc1CNC(=O)C1CCCN(c2ncnc3onc(-c4ccc(F)cc4)c23)C1` (centres undefined), in [2], the inhibition was 18%. On to `NS(=O)(=O)c1ccc(CCNC(=O)C(NS(=O)(=O)c2cccc3nsnc23)c2ccccc2)cc1` (centres undefined), for which the inhibition in test [2] came out at 6%.

In the case of `Cc1noc2ncnc(N3CCCC(C(=O)NCc4ccc5c(c4)OCO5)C3)c12` (centres undefined), the inhibition in test [2] was 3%. Consider `CCc1ccccc1NC(=O)C(Cc1ccccc1)NS(=O)(=O)c1cccc2nsnc12` (centres undefined), for which the inhibition in [2] turned out to be 2%.

For the molecule `COc1ccc(/C=C(\NC(=O)c2ccccc2)C(=O)NCCCCCC(=O)O)cc1`, in test [2], the inhibition was determined as 8%. Same read-out and setting: in the case of `Cc1cc(NC(=O)C(Cc2ccccc2)NS(=O)(=O)c2cccc3cccnc23)no1` (centres undefined) it was 9.6%; in that of `O=C(NCc1ccccc1Cl)C(Cc1ccccc1)NS(=O)(=O)c1cccc2nsnc12` (centres undefined), 0%.

Consider `O=c1c(/C=N/Cc2ccco2)c(CSc2ccc(Cl)cc2)[nH]n1-c1nc2ccccc2s1`, for which the inhibition entry in [1], in test [3], in test [4], in [5], in test [6] and in test [7] was “Active” each time. The inhibition entry in test [8] and in [10] was “Active” throughout. Besides, the inhibition in [2] is 29%; in test [9] it was “Dose-dependent effect”. `Cc1nnc(SCC(=O)NCCc2cccs2)c2nn(-c3ccccc3)c(C)c12`: in [2], the inhibition came to 17%. The same measure, in the same setting: in the case of `Cc1ccc(Cl)cc1NC(=O)C(Cc1ccccc1)NS(=O)(=O)c1cccc2cccnc12` (centres undefined) it was 14%. Same read-out and setting: in the case of `O=C(NC(C(=O)N/N=C/c1ccco1)c1nnc(O)c2ccccc12)c1ccccc1` (centres undefined) it was 33%; in that of `O=C(C(Cc1ccccc1)NS(=O)(=O)c1ccc2nsnc2c1)N1CCn2c1nc1ccccc12` (centres undefined), 0%; in that of `CC(NC(=O)C(Cc1ccccc1)NS(=O)(=O)c1cccc2nsnc12)c1ccccc1` (centres undefined), 2%. Still for that read-out and setting: under `O=C(C(Cc1ccccc1)NS(=O)(=O)c1ccc2nsnc2c1)N1CCC2(CC1)OCCO2` (centres undefined) stands 6%; under `CN1CCN(C(=O)C(Cc2ccccc2)NS(=O)(=O)c2cccc3cccnc23)CC1` (centres undefined), 0%; under `C/C=C/C(=O)NC(=S)NNC(=O)C(Oc1ccccc1)Oc1ccccc1`, 16.1%.

For `CCCN(CCC)CCNC(=O)C(Cc1ccccc1)NS(=O)(=O)c1cccc2nsnc12` (centres undefined), the inhibition in test [2] stood at 34%. Same read-out and setting: under `O=C(NCCc1ccccc1)C(Cc1ccccc1)NS(=O)(=O)c1ccc(Br)cc1` (centres undefined) stands 6.4%; under `Cc1ccc(S(=O)(=O)NC(Cc2ccccc2)C(=O)NC(CCCNC(=N)N)C(=O)O)cc1` (stereo not drawn) (Tos-Phe-Arg-OH; configuration not given here), 0%. The same measure, in the same setting: under `Cc1cccc(OCC(=O)N/N=C/c2ccc(OC(=O)/C=C/c3ccco3)cc2)c1` stands 8%; under `O=C(Nc1ccccc1Cl)C(Cc1ccccc1)NS(=O)(=O)c1cccc2nsnc12` (centres undefined), 10%. Same read-out and setting: in the case of `O=C(NCc1ccc2c(c1)OCO2)C(Cc1ccccc1)NS(=O)(=O)c1cccc2nsnc12` (centres undefined) it was 0%; in that of `O=C(NCCc1ccc(Cl)cc1)C1CCCN(c2ncnc3onc(-c4ccc(F)cc4)c23)C1` (centres undefined), 14.5%; in that of `O=C(NCc1cccc(Cl)c1)C1CCCN(c2ncnc3onc(-c4ccc(F)cc4)c23)C1` (centres undefined), 6%. Consider `O=C(NCCC1=CCCCC1)C(Cc1ccccc1)NS(=O)(=O)c1cccc2nsnc12` (centres undefined), for which, in test [2], the inhibition worked out at 0%.

`CCOC(=O)N1CCN(C(=O)C(Cc2ccccc2)NS(=O)(=O)c2ccc3nsnc3c2)CC1` (centres undefined): the inhibition in test [2] turned out to be 4%. Same read-out and setting: in the case of `COc1ccc(CNC(=O)c2ccc3c(c2)N(Cc2ccccc2)C(=O)c2ccccc2S3)cc1` it was 22%; in that of `O=C(NCc1cccs1)C(Cc1ccccc1)NS(=O)(=O)c1cccc2cccnc12` (centres undefined), 12%; in that of `COc1ccc(CCNC(=O)C(Cc2ccccc2)NS(=O)(=O)c2cccc3nsnc23)cc1OC` (centres undefined), 0%. For the molecule `CC(C)[C@@H]1NC(=O)[C@H](Cc2ccccc2)NC(=O)[C@H]2CCCN2C(=O)[C@@H](N)CSSC[C@@H](C(=O)O)NC1=O`, the inhibition result in test [1], in test [3], in test [4], in test [5], in [6] and in test [7] was “Active” in each case. Also, the inhibition result in test [8] and in [10] was “Active” each time. For the same molecule, the inhibition in test [11] amounted to 53%. On to `O=C(CSc1nc2ccsc2c(=O)n1-c1ccc(Cl)cc1)NCCc1ccc(Cl)cc1`, for which, in test [2], the inhibition turned out to be 11.4%.
